What was measured:
[1] = biological target: Metabotropic glutamate receptor 5 (Rattus norvegicus, UniProt P31424); assay: Displacement of [3H]MPEP from mGluR5 receptor in Sprague-Dawley rat forebrain membrane after 60 mins by liquid scintillation spectrometry
[2] = biological target: T1, Metabotropic glutamate receptor 5 (Homo sapiens, UniProt P41594); assay: Displacement of [3H]MPEP from human cloned mGluR5 receptor expressed in CHO-T-Rex cells after 60 mins by liquid scintillation spectrometry; type: cell-based
Target sequence in this assay (P41594 whole entry): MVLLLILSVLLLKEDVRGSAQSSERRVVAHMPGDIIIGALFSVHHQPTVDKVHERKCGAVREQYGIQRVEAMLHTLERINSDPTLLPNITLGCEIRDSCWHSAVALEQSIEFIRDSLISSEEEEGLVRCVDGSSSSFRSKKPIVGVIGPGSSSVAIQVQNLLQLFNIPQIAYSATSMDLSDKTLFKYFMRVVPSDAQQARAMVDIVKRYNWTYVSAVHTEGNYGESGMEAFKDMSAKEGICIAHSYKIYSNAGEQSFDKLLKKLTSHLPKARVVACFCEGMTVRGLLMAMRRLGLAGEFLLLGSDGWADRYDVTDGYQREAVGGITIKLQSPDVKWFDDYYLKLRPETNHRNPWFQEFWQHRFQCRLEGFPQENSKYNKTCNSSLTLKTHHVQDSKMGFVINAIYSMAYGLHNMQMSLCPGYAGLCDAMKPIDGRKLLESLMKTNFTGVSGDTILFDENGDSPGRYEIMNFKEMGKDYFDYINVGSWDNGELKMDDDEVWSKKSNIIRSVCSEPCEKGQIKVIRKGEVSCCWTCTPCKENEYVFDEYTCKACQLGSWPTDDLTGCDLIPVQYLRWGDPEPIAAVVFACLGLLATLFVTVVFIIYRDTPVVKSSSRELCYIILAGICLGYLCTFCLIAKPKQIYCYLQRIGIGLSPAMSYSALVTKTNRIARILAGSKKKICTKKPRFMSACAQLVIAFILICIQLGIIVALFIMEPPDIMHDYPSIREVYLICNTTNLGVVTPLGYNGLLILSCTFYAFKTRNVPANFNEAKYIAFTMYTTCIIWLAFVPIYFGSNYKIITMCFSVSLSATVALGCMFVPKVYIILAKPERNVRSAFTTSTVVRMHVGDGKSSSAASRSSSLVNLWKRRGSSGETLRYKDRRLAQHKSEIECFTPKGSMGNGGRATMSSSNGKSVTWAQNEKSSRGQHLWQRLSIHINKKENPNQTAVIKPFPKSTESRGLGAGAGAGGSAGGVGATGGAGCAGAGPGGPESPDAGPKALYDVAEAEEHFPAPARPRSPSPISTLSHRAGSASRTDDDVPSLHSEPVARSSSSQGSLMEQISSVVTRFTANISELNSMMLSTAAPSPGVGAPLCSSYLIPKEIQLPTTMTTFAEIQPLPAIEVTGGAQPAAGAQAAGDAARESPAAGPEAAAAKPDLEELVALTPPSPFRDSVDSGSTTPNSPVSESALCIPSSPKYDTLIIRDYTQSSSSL

[3] = biological target: T1, Metabotropic glutamate receptor 5; assay: Negative allosteric modulatory activity at human cloned mGluR5 receptor expressed in CHO-T-Rex cells assessed as inhibiton of quisqualate-induced calcium mobilization treated 10 mins prior to agonist application by fluorescence analysis; type: functional, cell-based
In short: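 CHO T-REx cells expressing human mGlu5, induced 18 h with 3 ng/mL tetracycline and seeded at 80,000 cells/well. Loaded 1 h at 37 °C with 2 µM Fluo-4/AM in HBSS with 20 mM HEPES and 2.5 mM probenecid, then washed. Compound (0.5% DMSO final) added 10 min before quisqualate at its daily EC80. Peak minus basal fluorescence read every 1.5 s for 60 s.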
Target sequence in this assay (P41594 whole entry): as above

[4] = biological target: T2, Metabotropic glutamate receptor 1 (Rattus norvegicus, UniProt P23385); assay: Displacement of [3H]R214127 from rat cloned mGluR1 receptor expressed in CHO-T-Rex cells after 30 mins by liquid scintillation spectrometry; type: cell-based
In short: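 CHO T-REx cells stably expressing rat mGlu1, derepressed by 1 µg/mL tetracycline for 18 h. Nonspecific binding with 1 µM R214127. Filtration, scintillation counting. Ki by Cheng-Prusoff.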

[5] = biological target: T2, Metabotropic glutamate receptor 1; assay: Negative allosteric modulatory activity at rat cloned mGluR1 receptor expressed in CHO-T-Rex cells assessed as inhibiton of quisqualate-induced calcium mobilization treated 10 mins prior to agonist application by fluorescence analysis; type: functional, cell-based
In short: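 CHO T-REx cells expressing rat mGlu1, induced 18 h with 10 ng/mL tetracycline and seeded at 80,000 cells/well. Loaded with 2 µM Fluo-4/AM (1 h, 37 °C, HBSS/HEPES/probenecid), then washed. Compound (0.5% DMSO final) given 10 min before quisqualate at its daily EC80. Peak minus basal fluorescence recorded over 60 s. Three independent experiments.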

[6] = biological target: T1, Metabotropic glutamate receptor 5; assay: Non-competitive antagonist activity at human cloned mGluR5 receptor expressed in CHO-T-Rex cells assessed as inhibiton of quisqualate-induced calcium mobilization at 0.3 nM treated 10 mins prior to agonist application by fluorescence analysis; type: functional, cell-based
Target sequence in this assay (P41594 21-1212 limits assumed): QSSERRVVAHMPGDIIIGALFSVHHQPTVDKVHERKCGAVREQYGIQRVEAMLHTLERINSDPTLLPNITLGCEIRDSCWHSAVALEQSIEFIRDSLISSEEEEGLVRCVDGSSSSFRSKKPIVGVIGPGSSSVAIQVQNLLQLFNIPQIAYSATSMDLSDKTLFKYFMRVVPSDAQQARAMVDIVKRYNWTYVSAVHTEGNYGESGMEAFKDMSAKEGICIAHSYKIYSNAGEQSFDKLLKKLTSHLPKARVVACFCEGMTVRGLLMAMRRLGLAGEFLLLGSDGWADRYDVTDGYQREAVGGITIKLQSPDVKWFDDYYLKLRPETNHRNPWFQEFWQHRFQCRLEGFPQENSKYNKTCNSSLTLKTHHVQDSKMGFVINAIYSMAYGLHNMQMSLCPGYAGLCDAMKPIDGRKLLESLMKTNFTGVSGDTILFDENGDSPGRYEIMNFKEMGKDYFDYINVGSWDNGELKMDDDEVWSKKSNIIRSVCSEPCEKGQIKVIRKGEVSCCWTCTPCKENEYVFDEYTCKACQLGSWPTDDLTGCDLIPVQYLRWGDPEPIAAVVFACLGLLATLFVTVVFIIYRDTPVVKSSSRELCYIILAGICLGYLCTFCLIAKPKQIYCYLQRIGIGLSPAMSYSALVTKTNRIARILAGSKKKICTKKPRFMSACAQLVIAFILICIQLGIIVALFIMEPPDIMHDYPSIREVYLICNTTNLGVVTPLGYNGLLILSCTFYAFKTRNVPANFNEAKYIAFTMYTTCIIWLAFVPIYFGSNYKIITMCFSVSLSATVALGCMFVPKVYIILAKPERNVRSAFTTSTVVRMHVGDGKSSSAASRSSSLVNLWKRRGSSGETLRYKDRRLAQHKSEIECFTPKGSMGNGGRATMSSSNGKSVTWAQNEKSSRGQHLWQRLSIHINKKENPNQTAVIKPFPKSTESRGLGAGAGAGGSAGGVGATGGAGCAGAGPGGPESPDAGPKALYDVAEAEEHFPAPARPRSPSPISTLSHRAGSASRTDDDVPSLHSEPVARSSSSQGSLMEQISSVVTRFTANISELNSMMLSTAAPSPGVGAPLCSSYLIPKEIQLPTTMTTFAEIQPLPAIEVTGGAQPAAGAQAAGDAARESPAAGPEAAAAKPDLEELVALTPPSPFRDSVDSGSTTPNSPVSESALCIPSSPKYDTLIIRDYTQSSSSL

Chain of Metabotropic glutamate receptor 5 (Rattus norvegicus, UniProt P31424) (P31424 whole entry): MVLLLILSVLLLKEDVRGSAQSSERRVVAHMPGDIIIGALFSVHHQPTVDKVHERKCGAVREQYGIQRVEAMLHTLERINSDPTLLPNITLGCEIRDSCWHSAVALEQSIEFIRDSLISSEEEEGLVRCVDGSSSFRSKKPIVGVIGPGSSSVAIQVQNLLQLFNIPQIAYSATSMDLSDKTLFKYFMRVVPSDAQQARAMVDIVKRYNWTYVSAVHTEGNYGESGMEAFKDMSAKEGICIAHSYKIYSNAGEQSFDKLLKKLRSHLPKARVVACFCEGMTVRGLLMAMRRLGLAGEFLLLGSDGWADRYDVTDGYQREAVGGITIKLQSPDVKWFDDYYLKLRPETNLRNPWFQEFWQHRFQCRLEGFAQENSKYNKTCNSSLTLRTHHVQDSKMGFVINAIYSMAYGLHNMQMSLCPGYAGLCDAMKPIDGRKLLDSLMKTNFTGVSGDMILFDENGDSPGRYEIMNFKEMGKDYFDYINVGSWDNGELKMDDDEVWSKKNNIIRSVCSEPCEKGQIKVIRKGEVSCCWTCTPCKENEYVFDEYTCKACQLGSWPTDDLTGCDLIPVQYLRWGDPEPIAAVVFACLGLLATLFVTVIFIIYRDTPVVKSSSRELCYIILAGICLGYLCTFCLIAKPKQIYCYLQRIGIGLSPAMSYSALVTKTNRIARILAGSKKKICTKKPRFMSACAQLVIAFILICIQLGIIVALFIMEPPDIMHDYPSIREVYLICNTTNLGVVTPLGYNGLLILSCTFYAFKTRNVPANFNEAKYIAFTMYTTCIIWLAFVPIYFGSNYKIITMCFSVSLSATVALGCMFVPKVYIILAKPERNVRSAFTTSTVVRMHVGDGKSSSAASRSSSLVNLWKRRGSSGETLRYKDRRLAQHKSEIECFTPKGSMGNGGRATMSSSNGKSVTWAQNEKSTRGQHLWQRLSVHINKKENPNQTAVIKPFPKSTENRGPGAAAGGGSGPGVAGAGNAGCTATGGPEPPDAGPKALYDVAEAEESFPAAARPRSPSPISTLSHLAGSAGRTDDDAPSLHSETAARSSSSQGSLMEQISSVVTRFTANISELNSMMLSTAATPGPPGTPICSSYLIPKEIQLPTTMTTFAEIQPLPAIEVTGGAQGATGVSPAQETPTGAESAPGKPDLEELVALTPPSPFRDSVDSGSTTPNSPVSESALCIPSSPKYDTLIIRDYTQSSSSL
T2 sequence (P23385 whole entry): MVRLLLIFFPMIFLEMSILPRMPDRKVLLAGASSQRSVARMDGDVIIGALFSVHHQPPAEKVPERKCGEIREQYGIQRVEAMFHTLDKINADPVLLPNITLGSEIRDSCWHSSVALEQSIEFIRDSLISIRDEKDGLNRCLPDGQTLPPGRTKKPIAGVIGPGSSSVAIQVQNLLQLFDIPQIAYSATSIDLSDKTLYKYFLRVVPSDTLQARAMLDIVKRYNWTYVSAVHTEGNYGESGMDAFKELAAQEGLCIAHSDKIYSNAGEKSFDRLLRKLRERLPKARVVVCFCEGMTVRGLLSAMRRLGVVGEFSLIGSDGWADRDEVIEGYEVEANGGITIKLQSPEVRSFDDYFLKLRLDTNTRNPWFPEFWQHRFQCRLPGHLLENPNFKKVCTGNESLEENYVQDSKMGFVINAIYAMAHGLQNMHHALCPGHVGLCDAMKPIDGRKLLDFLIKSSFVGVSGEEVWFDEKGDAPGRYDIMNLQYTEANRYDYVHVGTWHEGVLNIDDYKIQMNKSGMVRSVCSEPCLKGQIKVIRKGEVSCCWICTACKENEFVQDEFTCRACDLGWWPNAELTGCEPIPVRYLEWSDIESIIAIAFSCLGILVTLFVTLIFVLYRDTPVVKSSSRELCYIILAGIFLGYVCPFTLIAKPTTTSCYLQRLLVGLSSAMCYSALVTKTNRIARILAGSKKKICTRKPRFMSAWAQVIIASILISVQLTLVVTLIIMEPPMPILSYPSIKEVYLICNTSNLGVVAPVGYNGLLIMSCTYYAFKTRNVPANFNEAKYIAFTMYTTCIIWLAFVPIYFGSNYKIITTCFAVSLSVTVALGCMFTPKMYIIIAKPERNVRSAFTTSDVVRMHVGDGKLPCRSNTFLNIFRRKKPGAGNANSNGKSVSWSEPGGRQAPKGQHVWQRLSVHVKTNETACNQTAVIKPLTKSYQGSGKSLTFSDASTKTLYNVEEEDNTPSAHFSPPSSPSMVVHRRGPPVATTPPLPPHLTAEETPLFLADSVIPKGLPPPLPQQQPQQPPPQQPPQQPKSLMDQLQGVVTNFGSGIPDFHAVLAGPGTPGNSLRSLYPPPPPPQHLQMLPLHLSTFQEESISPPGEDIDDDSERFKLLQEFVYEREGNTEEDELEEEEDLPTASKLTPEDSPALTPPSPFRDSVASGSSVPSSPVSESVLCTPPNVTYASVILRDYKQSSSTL

Compound	Ki [1]	Ki [2]	IC50 [3]	Ki [4]	IC50 [5]	inhibition [6]
O=C(C#Cc1ccccc1)N1CCN(c2ncccc2[N+](=O)[O-])CC1	0.6 nM	0.5 nM	0.9 nM	96.8 nM	271 nM	
Cc1ccc([N+](=O)[O-])c(N2CCN(C(=O)c3cccc(-c4ccccc4)c3)CC2)n1	> 10000 nM	> 10000 nM				
O=C(c1ccc(-c2ccccc2)cc1)N1CCN(c2ncccc2[N+](=O)[O-])CC1	> 1000 nM	> 10000 nM				
O=[N+]([O-])c1cccnc1N1CCC(=CC#Cc2ccccn2)CC1	0.1 nM	0.3 nM	0.4 nM	39.1 nM	207 nM	
Cc1nc(C#Cc2cccnc2)cs1				> 10000 nM		
O=[N+]([O-])c1cccnc1N1CCN(CC#Cc2ccccc2)CC1	117 nM	60.7 nM		> 1000 nM		
CC1(C)CN(c2ccc(C#CC=C3CCN(c4ncccc4[N+](=O)[O-])CC3)cc2)C1=O		> 1000 nM				
N#Cc1cc(Cl)cc(C#CC=C2CCN(c3ncccc3[N+](=O)[O-])CC2)c1		283 nM		> 1000 nM		
C=Cc1ccc([N+](=O)[O-])c(N2CCN(C(=O)C#Cc3ccccc3)CC2)n1	1.3 nM		42 nM	54.2 nM		
Cc1cccc(C#Cc2ccccc2)n1				> 10000 nM		
Cc1nc(C#Cc2ccc(-c3cccnc3)nc2)cs1				> 10000 nM		
O=[N+]([O-])c1cccnc1N1CCC(=CC#Cc2ccccc2)CC1	0.6 nM	0.4 nM	2.8 nM	4.8 nM	39.3 nM	
O=C(C#Cc1ccccc1)N1CCN(c2ccccc2[N+](=O)[O-])CC1	1.8 nM	0.4 nM		69.3 nM		
O=C(c1ccccc1-c1ccccc1)N1CCN(c2ncccc2[N+](=O)[O-])CC1	> 10000 nM	> 10000 nM				
CN1CC(=O)N=C1NC(=O)Nc1cccc(Cl)c1 [FENOBAM ANHYDROUS]	313 nM	162 nM	36.3 nM			
Cc1cccc(C#CC=C2CCN(c3ccccc3)CC2)n1	92 nM	29.2 nM	55 nM			
Cc1ccc([N+](=O)[O-])c(N2CCC(=CC#Cc3ccc(C#N)cn3)CC2)n1	0.4 nM	0.3 nM	1.3 nM	190 nM		
Cc1cccc(C#CC=C2CCN(c3ccccc3[N+](=O)[O-])CC2)n1	0.2 nM	0.3 nM	10.4 nM	70.7 nM	551 nM	
O=C(c1cnc2ccccc2n1)N1CCN(c2ncccc2[N+](=O)[O-])CC1	> 1000 nM	> 10000 nM				
Cc1cccc(C#CC=C2CCN(c3ncccc3[N+](=O)[O-])CC2)n1	0.03 nM	0.5 nM	0.8 nM	184 nM	448 nM	50%
O=[N+]([O-])c1cccnc1N1CCC(=CC#Cc2cccc(Cl)c2)CC1	0.4 nM	0.5 nM	3.8 nM	18.6 nM	1340 nM	
Cc1cccc(C#CC=C2CCN(c3ncccc3[N+](=O)[O-])CC2)c1	0.4 nM	0.3 nM	1.8 nM	18.6 nM	543 nM	
Cc1cccc(C#C/C=C2/CCCN(c3nc(C)ccc3[N+](=O)[O-])C2)n1		264 nM		> 1000 nM		
Cc1cccc(C#CC=C2CCN(c3ncc(-c4ccccc4)cc3C#N)CC2)n1	2.9 nM	0.5 nM	9.7 nM	443 nM		

— ChEMBL document CHEMBL3596098, “Insights into the interaction of negative allosteric modulators with the metabotropic glutamate receptor 5: discovery and computational modeling of a new series of ligands with nanomolar affinity” (Bioorg Med Chem, 2015)
